These results are taken from the M2OR odorant receptor database.
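Also: active if original authors judged signal statistically different from baseline.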

In this test the target is T1, UniProt L7MU75.
T1 sequence (whole entry): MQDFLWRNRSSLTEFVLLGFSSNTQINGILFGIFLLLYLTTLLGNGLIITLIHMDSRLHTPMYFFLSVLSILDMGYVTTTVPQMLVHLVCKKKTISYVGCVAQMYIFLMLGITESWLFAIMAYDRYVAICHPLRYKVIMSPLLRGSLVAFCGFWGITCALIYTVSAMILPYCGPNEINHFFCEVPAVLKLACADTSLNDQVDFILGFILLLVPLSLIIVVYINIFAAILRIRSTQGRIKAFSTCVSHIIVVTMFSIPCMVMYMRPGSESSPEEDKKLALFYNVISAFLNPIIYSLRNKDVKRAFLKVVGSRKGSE
The note with it: stereoisomer not certain. A digest of the protocol: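 Transient luciferase assays in mammalian cell lines were common, though methods varied by source. The values come from published papers and their supplementary material, with extra details from the original authors when needed. Responsive refers to a measured signal the original authors judged statistically different from baseline, and non-responsive (inactive) to the remainder.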
`CCCCCCC=CC=O`: the “odorant receptor agonist call” value is “inactive”. In the case of `CCCCCC(C)O` (centres undefined), the “odorant receptor agonist call” value is “inactive”. For the compound `OCCc1ccccc1`, the “odorant receptor agonist call” value was “inactive”. Consider `CCCCCC(=Cc1ccccc1)C(OC)OC`, for which the “odorant receptor agonist call” value was “inactive”.

As for `Cc1ccc2c(c1)OCC(=O)CO2`, the “odorant receptor agonist call” value is “inactive”.

With `CC=C(C)C=O`, the “odorant receptor agonist call” value is “inactive”. With `CCCCCCCCCCOC(C)=O`, the “odorant receptor agonist call” value was “inactive”. On to `CC(=O)C=CC1=C(C)CCCC1(C)C`, for which the “odorant receptor agonist call” value was “inactive”. To `CCCCCCC(C)O` (centres undefined) belongs “inactive”; to `CC(=O)OC1(C)CCC23CC1C(C)(C)C2CCC3C` (centres undefined), “inactive”; to `Cc1ccc(C(C)C)c(O)c1`, “inactive”. Consider `COc1ccccc1`, for which the “odorant receptor agonist call” value is “inactive”. `C1CCOCC1`: the “odorant receptor agonist call” value was “inactive”. On to `CCSSCC`, for which the “odorant receptor agonist call” value is “inactive”. With `C=C(C)C1CCC(C)C(O)C1` (centres undefined), the “odorant receptor agonist call” value is “inactive”. In the case of `O=C(O)CCCCCCCCC(=O)O`, the “odorant receptor agonist call” value is “inactive”.

With `Cc1ccccc1OC(=O)C(C)C`, the “odorant receptor agonist call” value is “inactive”.

With `CC(=O)OCCc1ccccc1`, the “odorant receptor agonist call” value was “inactive”.

As for `CCCCCCCOC(=O)C(C)C`, the “odorant receptor agonist call” value is “inactive”. To `C=C(C)C1CCC2(C)OC2C1` (centres undefined) belongs “inactive”; to `C=CC(C)=CCC=C(C)CCC=C(C)C`, “inactive”. In the case of `C=CC(=O)CCCCC`, the “odorant receptor agonist call” value is “inactive”.

On to `CSSSC`, for which the “odorant receptor agonist call” value was “inactive”. As to `CCCCCCC(=O)OCCCC`, the “odorant receptor agonist call” value was “inactive”. For `CCCCCC=CCCC=O`, the “odorant receptor agonist call” value is “inactive”. For `CCN(CC)CC`, the “odorant receptor agonist call” value was “inactive”. With `O=C(O)C1CCC1`, the “odorant receptor agonist call” value is “inactive”. Take `CC(C)=CCCC(C)=CCOC(=O)C(C)C`: the “odorant receptor agonist call” value is “inactive”. Turning to `CCCCCC(C=O)=Cc1ccccc1`, the “odorant receptor agonist call” value was “inactive”. In the case of `OCC=Cc1ccccc1`, the “odorant receptor agonist call” value was “inactive”. The same measure for `CC1CC=CCCCCCCCCCC(=O)C1` (centres undefined): “inactive”; for `C=CC(=C)CCC=C(C)CCC=C(C)C`: “inactive”. On to `CCSCC`, for which the “odorant receptor agonist call” value is “inactive”. In the case of `CCCCCCCCCC=CC=O`, the “odorant receptor agonist call” value was “inactive”.
